High-throughput results from PubChem.
Shown are actives, neighbours in structure and some others; about 1.6% of the full set was active somewhere.
ADAM17 inh – inhibits human ADAM17; P78536; recombinant ADAM17, EDANS/DABCYL FRET peptide cleavage; inhibition, % at 6.95 µM; 370,000 tested, 0.83% active; AID 720648;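 active means inhibition above the mean of compounds lying between control limits plus 3 SD, set per campaign, cut at about 8.5% in these data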
Tn7 DDE FP – disrupts Tn7 cyclic peptide binding to fibrin D-Dimer-E complex | P02675 | FP displacement of FITC-Tn7 peptide from fibrin DD(E); 0% = median of compound wells per plate | inhibition, % at 8.3 µM | 370,000 tested, 0.13% active | AID 720508;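 active means inhibition above the mean of compounds falling within the control limits plus 3 SD of them, cut at about 14% in these data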
Target sequence (P02675 whole entry, looked up): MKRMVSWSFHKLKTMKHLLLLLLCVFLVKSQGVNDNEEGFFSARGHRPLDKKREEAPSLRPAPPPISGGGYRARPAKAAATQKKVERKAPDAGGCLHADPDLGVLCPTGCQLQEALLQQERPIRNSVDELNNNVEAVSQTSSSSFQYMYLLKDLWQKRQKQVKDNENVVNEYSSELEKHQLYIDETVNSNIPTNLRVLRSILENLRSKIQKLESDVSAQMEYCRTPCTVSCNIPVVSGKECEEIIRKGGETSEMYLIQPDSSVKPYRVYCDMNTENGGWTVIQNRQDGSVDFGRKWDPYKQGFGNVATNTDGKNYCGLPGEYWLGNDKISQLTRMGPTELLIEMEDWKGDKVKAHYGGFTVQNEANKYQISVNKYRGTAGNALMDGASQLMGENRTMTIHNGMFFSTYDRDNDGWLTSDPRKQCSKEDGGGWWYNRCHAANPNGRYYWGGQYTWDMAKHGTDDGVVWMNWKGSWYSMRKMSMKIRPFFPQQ
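Assay system: Human clot-derived fibrin DD(E) complex | Buffer or medium: Tris/NaCl/CaCl2 buffer, pH 7.8 | Repeats: One replicate per compound | Benchmarks: Aha-Tn7 high control | Measure: % inhibition scaled between sample-field median and high-control FP | Schedule: 10 min plus 3 h, room temperature | Signal: Fluorescence polarization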
Tn6 DDE FP – inhibitors of Tn6 peptide binding to human fibrin DD(E); Fibrin DD(E) TRITC-Tn6 fluorescence polarization displacement; P02675; inhibition, % at 8.3 µM; 370,000 tested, 0.21% active;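 active means inhibition above a per-campaign cutoff: mean of compounds within control limits plus 3 SD, cut at about 15% in these data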
MT1-MMP act inh – inhibitors of human MT1-MMP activation. P50281. HT1080 RFP-PRO-GFP cells, GFP/RFP ratio fluorescence, overnight; percent of plate control window, DMSO zero. GFP/RFP ratio change, % at 20 µM. 360,000 tested, 0.061% active. AID 651647;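 active means GFP/RFP ratio change of at least 30% with cell ATP level not reduced by more than half and red fluorescence within 50% of control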
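Read-out: GFP/RFP fluorescence ratio; Test system: RFP-PRO-GFP reporter HT1080 cells; Compound dosing: single-point 20 µM compound, 1% DMSO; Times: overnight compound exposure at 37 °C.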
ADAM10 inh – inhibitors of human ADAM10. O14672. recombinant ADAM10, EDANS/DABCYL FRET peptide cleavage, 3 h. inhibition, % at 7 µM. 370,000 tested, 0.62% active. AID 720582;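 active means inhibition above a per-campaign cutoff equal to the mean of compounds falling between control-based bounds plus 3 SD, cut at about 20% in these data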
ADAM10 confirm – confirmation of inhibitors of human ADAM10; shares compounds with ADAM10 inh; ADAM10 QFRET peptide cleavage, EDANS fluorescence; inhibition, % at 6.95 µM; 2,100 tested, 1% active; AID 743208;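 active means inhibition above about 20% chosen separately for each screening run, limit read from the data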
ADAM17 ctr – inhibits human ADAM17 in ADAM10 exosite counter-screen; shares compounds with ADAM10 inh; inhibition, % at 6.95 µM; ADAM17 QFRET peptide cleavage, EDANS fluorescence; 2,100 tested, 0.5% active;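 active means mean triplicate inhibition above the solvent-only control wells' mean plus 3 SD, cut at about 12% in these data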
ADAM10 ctr – ADAM10 inhibition, counter-screen for ADAM17 exosite hits; shares compounds with ADAM17 inh; recombinant ADAM10, EDANS/DABCYL FRET peptide cleavage, 3 h; inhibition, % at 6.95 µM; 2,900 tested, 47% active; AID 743256;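 active means mean inhibition over the triplicate runs exceeds the activity threshold set in the earlier primary screen, cut at about 20% in these data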
ADAM17 confirm – human ADAM17 inhibition, confirmation. 2,900 tested, 65% active. shares compounds with ADAM17 inh. inhibition, % at 6.95 µM. AID 743257. recombinant ADAM17, EDANS/DABCYL QFRET peptide cleavage;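 active means mean inhibition across replicates above the hit cutoff set in the primary screen, cut at about 8.5% in these data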
Large screens that a line does not name were inactive (follow-up assays come after a bar, where shown).

N#CCCCc1cn(-c2ccc(-c3noc4c3C(=O)N(CC(=O)N3CCOCC3)CC4)cc2)nn1	none (no result: MT1-MMP act inh)
COc1ccc(C(=O)C2(C(=O)NC3CCCC3)CC(c3ccccc3C(F)(F)F)=NO2)cc1 (configuration not stated)	none (no result: MT1-MMP act inh)
Cc1cccc(-c2cccc3c4c([nH]c23)[C@@H]2C[C@H](N(C)C(=S)NCCc3ccccc3)[C@H]([C@H](C)O)CN2CC4)c1	none (no result: MT1-MMP act inh)
N#CCC[C@H]1CC[C@]2(CCCN(c3ccccc3)C2)O1	none (no result: MT1-MMP act inh)
CCn1cc([N+](=O)[O-])c(C(=O)N2N=C(c3cccc4ccccc34)CC2c2ccccc2O)n1 (configuration not stated)	ADAM17 inh 9.3, ADAM10 inh 23 | ADAM10 confirm inactive | ADAM17 ctr inactive | ADAM10 ctr 29 | ADAM17 confirm 17
C=CC[C@@H](CC(=O)N(CCO)Cc1ccccc1)C(=O)N[C@H](COC(=O)[C@@H](CC=C)Cc1ccc(F)cc1)c1ccccc1	ADAM17 inh 15, ADAM10 inh 34 | ADAM10 confirm inactive | ADAM17 ctr inactive | ADAM10 ctr 33 | ADAM17 confirm 17
CCN1C(=O)c2cccc3c(NC(=O)c4ccccc4)ccc1c23	none
O=C(Cn1nc(-c2ccccc2)ccc1=O)NCCc1cccc(F)c1	none (no result: MT1-MMP act inh)
CN(C(=O)c1cccc(NC(=O)Cc2cccc(NC(=O)C3CCN(C(=O)C4CCC4)CC3)c2)c1)C1CC1	none
Cc1ccc(C(=O)Nc2nnc(NC(=S)Nc3ccccc3)s2)cc1	ADAM17 inh 9.2, ADAM10 inh 24 | ADAM10 confirm inactive | ADAM17 ctr inactive | ADAM10 ctr inactive | ADAM17 confirm inactive
Cc1ccc(NC(=O)CCS(=O)(=O)c2ccccc2)cc1C	none (no result: MT1-MMP act inh)
CCc1ccc(NC(=O)C2CCN(S(=O)(=O)c3ccc4c(c3)NC(=O)C(C)S4)CC2)cc1 (configuration not stated)	ADAM17 inh 14, ADAM10 inh 26 | ADAM10 confirm inactive | ADAM17 ctr inactive | ADAM10 ctr 21 | ADAM17 confirm 11
CC(=O)C1=C(C)N(CC(C)C)C(=S)NC1c1cccc(Cl)c1 (configuration not stated)	none (no result: MT1-MMP act inh)
C=C(C)COc1ccc(-c2[nH]ncc2Oc2ccccc2OC)c(O)c1	none
Cc1ccc(C)c(N(CC(=O)Nc2cc(Cl)ccc2Oc2ccccc2)S(C)(=O)=O)c1	ADAM17 inh 10, ADAM10 inh 29 | ADAM10 confirm inactive | ADAM17 ctr inactive | ADAM10 ctr 24 | ADAM17 confirm 13
O=[N+]([O-])c1cc(C(F)(F)F)ccc1NCCc1c[nH]c2ccc(O)cc12	ADAM17 inh 13, ADAM10 inh 31 | ADAM10 confirm inactive | ADAM17 ctr inactive | ADAM10 ctr 27 | ADAM17 confirm 14
Cc1cc(C)cc(-n2c(SC(C)C(=O)NCc3ccc4c(c3)OCO4)nc3ccccc3c2=O)c1 (configuration not stated)	ADAM17 inh 11, ADAM10 inh 23 | ADAM10 confirm inactive | ADAM17 ctr inactive | ADAM10 ctr inactive | ADAM17 confirm 11
CCOc1ccc2nc(SCC(=O)Nc3ccc(S(=O)(=O)N4CCCC4)cc3)c(C)cc2c1	none
